Measurements as given in paper PMC3496770 (Journal of chromatography. A, 2012).

Assays:
[1] = measured by this polymer-water method; cited from earlier work
[2] = Determination of log Ppw and pKa by polymer film; format: physicochemical; settings: both UHPLC and plate reader; p>0.05
Summary of the method: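 The solute, in 20 mM phosphate-citrate, 20 mM phosphate or TFA buffers (pH 0.9–10.0), was added over the films and shaken at 500 rpm, 25 °C, to equilibrium. The aqueous supernatant was quantified by C18 UHPLC or plate-reader UV at 343 nm. Dpw came from initial versus equilibrium aqueous concentration and phase ratio. Ppw and pKa were derived across pH. Duplicates, SEM.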

Row | SMILES | log P [1] | Ppw− (conditional partition coefficient of the anionic form) [2]
1 | Clc1ccc(COC(Cn2ccnc2)c2ccc(Cl)cc2Cl)cc1 (centres unmarked) [econazole] | 4.83 | 
2 | CC1=CC(c2ccccc2)=NS(=O)(=O)N1 [2H-1,2,6-thiadiazine, 3-methyl-5-phenyl-, 1,1-dioxide] |  | statistically zero
